Source: ChEMBL document CHEMBL1926661, “The arginine mimicking β-amino acid β³hPhe(3-H₂N-CH₂) as S1 ligand in cyclotheonamide-based β-tryptase inhibitors” (Bioorg Med Chem, 2011)

Assays:
[1] = Inhibition of trypsin
[2] = Inhibition of beta-tryptase
[3] = Inhibition of human beta-tryptase
[4] = organism: Homo sapiens; test: Selectivity ratio of Ki for Trypsin to Ki for human beta-tryptase
[5] = molecular target: Kallikrein-1 (Homo sapiens, UniProt P06870); test: Inhibition of tissue kallikrein
[6] = Metabolic stability in human serum assessed as compound remaining at 200 uM after 48 hrs by RP-HPLC analysis; format: ADME, cell-free; settings: read-out: Stability
Outline: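 Compound at 200 μM incubated in undiluted human plasma or human serum at 37 °C for up to 48 h. At time points, samples were acidified with an equal volume of 0.1% TFA and centrifuged at 8000 × g for 10 min. Supernatants were analysed by C18 RP-HPLC using a linear H₂O/MeCN (0.1% TFA) gradient over 200 min to quantify remaining intact inhibitor.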

[7] = molecular target: Plasma kallikrein (Homo sapiens, UniProt P03952); test: Inhibition of plasma kallikrein
[8] = Inhibition of human mast cell tryptase-beta using chromogenic substrate
[9] = molecular target: Coagulation factor X (Homo sapiens, UniProt P00742); test: Inhibition of factor 10a
[10] = molecular target: Prothrombin (Homo sapiens, UniProt P00734); test: Inhibition of thrombin

Chain of Kallikrein-1 (P06870 whole entry): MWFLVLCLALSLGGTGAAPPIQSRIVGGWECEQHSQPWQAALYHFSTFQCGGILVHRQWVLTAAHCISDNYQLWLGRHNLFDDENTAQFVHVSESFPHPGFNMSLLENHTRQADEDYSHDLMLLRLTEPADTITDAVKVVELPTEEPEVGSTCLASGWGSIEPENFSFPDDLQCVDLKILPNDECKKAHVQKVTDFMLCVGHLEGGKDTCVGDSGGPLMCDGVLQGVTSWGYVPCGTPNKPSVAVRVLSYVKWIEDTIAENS
Chain of Coagulation factor X (P00742 41-179 limits assumed): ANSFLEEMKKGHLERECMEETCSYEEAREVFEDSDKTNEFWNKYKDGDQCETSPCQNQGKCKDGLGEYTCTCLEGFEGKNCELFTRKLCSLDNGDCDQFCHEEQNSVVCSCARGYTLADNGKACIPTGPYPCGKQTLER
Chain of Coagulation factor X (P00742 235-488 limits assumed): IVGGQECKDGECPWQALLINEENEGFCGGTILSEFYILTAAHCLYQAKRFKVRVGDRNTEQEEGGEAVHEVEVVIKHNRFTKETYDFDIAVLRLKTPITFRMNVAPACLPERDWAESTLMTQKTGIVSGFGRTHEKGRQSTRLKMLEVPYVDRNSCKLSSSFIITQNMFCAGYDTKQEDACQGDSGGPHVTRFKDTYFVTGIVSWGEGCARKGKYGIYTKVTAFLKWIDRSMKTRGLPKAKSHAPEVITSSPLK
Chain of Plasma kallikrein (P03952 20-390 limits assumed): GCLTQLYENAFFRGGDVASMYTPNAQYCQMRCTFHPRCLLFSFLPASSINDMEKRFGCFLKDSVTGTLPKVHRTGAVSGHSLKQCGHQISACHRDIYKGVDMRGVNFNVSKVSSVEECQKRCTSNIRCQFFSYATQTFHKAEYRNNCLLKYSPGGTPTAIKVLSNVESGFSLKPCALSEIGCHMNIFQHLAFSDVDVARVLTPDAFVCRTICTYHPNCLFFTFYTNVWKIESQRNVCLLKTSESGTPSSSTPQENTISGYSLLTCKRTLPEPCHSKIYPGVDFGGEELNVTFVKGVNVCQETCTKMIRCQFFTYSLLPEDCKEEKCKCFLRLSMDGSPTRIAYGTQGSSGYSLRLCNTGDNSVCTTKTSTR
Chain of Plasma kallikrein (P03952 391-638 limits assumed): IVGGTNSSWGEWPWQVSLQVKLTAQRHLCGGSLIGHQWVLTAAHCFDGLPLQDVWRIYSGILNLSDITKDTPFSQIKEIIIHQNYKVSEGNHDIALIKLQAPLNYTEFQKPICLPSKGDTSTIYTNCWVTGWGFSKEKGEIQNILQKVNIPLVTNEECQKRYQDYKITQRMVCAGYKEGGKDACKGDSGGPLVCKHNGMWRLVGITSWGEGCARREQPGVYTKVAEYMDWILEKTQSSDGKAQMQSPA

SMILES	Ki [1]	Ki [2]	Ki [3]	Ratio Ki [4]	Ki [5]	remaining at 48 h, 200 µM [6]	Ki [7]	Ki [8]	Ki [9]	Ki [10]
COC(=O)C(Cc1cccc(CN)c1)NC(C)=O (racemic)	400 µM	14 µM								
CC[C@H](C)[C@H]1NC(=O)C[C@H](CCCCN)NC(=O)[C@@H]2CCCN2C(=O)[C@@H](NC(C)=O)CNC(=O)/C=C/[C@H](Cc2ccc(O)cc2)NC1=O	230 µM		380 µM	0.6						
CC[C@H](C)[C@H]1NC(=O)C[C@H](Cc2cccc(CN)c2)NC(=O)[C@@H]2CCCN2C(=O)[C@@H](NC(C)=O)CNC(=O)/C=C/[C@H](Cc2ccc(O)cc2)NC1=O	100 µM			170	1800 µM	95%	3300 µM	0.6 µM	310 µM	680 µM
CC[C@H](C)[C@H]1NC(=O)C[C@H](CCCNC(=N)N)NC(=O)[C@@H]2CCCN2C(=O)[C@@H](NC(=O)CCCCCN)CNC(=O)/C=C/[C@H](Cc2ccc(O)cc2)NC1=O	10 µM		0.007 µM	1400						
CC[C@H](C)[C@H]1NC(=O)C[C@H](Cc2cccc(CN)c2)NC(=O)[C@@H]2CCCN2C(=O)[C@@H](NC(=O)CCCCCN)CNC(=O)/C=C/[C@H](Cc2ccc(O)cc2)NC1=O	50 µM			2000	1300 µM	81%	2000 µM	0.025 µM	360 µM	330 µM
CC[C@H](C)[C@H]1NC(=O)C[C@H](CCCNC(=N)N)NC(=O)[C@@H]2CCCN2C(=O)[C@@H](NC(C)=O)CNC(=O)/C=C/[C@H](Cc2ccc(O)cc2)NC1=O	30 µM		40 µM	0.8						
